In ChEMBL document CHEMBL1123589, “Phenylpiperazine-based radiopharmaceuticals for brain imaging. 3. Synthesis and evaluation of radioiodinated 1-alkyl-4-phenylpiperazines” (J Med Chem, 1987) one finds Biodistribution data, which are given here for 1 molecule.

Values joined by “and” are separate entries in the source; they are usually repeats but may differ in a detail not shown here. Equal entries are not always repeated.

Holding throughout (conditions): in vivo
The subject of data set [1] is Rattus norvegicus. Nature of the data set: The biodistribution of the [125I]-labeled compound in rats after intravenous injection was evaluated in lung at 0.25 hrs; value ranges from 0.81-1.16 (ID.kg/g). In kind it is ADME, organism-based. The gist of the method: (§1)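 Male Sprague-Dawley rats (250–300 g), under ether anesthesia, given 10–15 μCi of the NCA ¹²⁵I-labeled agent iv in 0.1 mL saline. Groups of N = 3 were killed at 0.25, 1 or 4 h. Blood and tissues were removed, weighed and counted in a γ-well scintillation counter. Values are mean % ID·kg/g (range).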

For data set [2], the system named is Rattus norvegicus. The data set is described as follows: The biodistribution of the [125I]-labeled compound in rats after intravenous injection was evaluated in thyroid at 4.00 hrs; value ranges from 4.85-5.46 (ID.kg/g). Format: ADME, organism-based, Thyroid gland. Summed up:
(§2)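 Male Sprague-Dawley rats (250–300 g) under ether anesthesia given iv 0.1 mL saline containing 10–15 μCi of NCA ¹²⁵I-labeled agent (chloramine-T iodination, HPLC-purified). Groups of 3 killed at 0.25, 1 and 4 h. Blood and tissues excised, weighed and γ-counted. Values are mean (range) of % injected dose × body mass (kg) per gram of tissue.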

The test system of data set [3] is Rattus norvegicus. Nature of the data set: The biodistribution of the [125I]-labeled compound in rats after intravenous injection was evaluated in lung at 1.00 hrs; value ranges from 1.20-1.42( ID.kg/g). Format: ADME, organism-based. Summed up:
as §1

Data set [4] deals with Canis familiaris. Nature of the data set: The biodistribution of the [131I]-labeled compound in dog (mass= 5.7 kg), 2 hr after intravenous injection was evaluated in blood (ID.kg/g). Format: ADME, organism-based, Canis lupus familiaris. The gist of the method:
(§3)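 One female dog (5.7 kg) premedicated im with acepromazine maleate, then anesthetized iv with sodium nembutal/saline (1:1). Given 1.0 mCi iv of ¹³¹I-labeled agent. Killed 2 h post-dose with iv nembutal. Tissues excised, weighed and counted; blood, fat and muscle masses estimated as 7.5%, 27.5% and 40% of body weight. Expressed as % ID/organ and % ID·kg/g.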

Data set [5] has as its system Canis familiaris. The data set is described as follows: The biodistribution of the [131I]-labeled compound in dog (mass= 5.7 kg), 2 hr after intravenous injection was evaluated in thyroid (ID.kg/g). In kind it is ADME, organism-based, Canis lupus familiaris, Thyroid gland. The gist of the method:
as §3

In data set [6] the test system is Canis familiaris. The data set is described as follows: The biodistribution of the [131I]-labeled compound in dog (mass= 5.7 kg), 2 hr after intravenous injection was evaluated in kidney. Format: ADME, organism-based, Canis lupus familiaris. The gist of the method: as §3
The subject of data set [7] is Rattus norvegicus. Nature of the data set: The biodistribution of the [125I]-labeled compound in rats after intravenous injection was evaluated in adrenal at 4.00 hrs; value ranges from 0.81-1.19 (ID.kg/g). Format: ADME, organism-based. The gist of the method: (§4)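 Male Sprague-Dawley rats (250–300 g) under ether anesthesia were given an iv injection of no-carrier-added 125I-labelled agent (10–15 μCi in 0.1 mL saline). The agent was iodinated with chloramine-T in acetate buffer and purified by C-18 HPLC. Groups of N = 3 were killed at 0.25, 1 and 4 h. Blood and tissues were weighed and γ-counted. Values are % ID·kg/g, mean (range).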

In data set [8] the test system is Rattus norvegicus. Nature of the data set: The biodistribution of the [125I]-labeled compound in rats after intravenous injection was evaluated in thyroid at 1.00 hrs; value ranges from 1.69-2.41 (ID.kg/g). In kind it is ADME, organism-based, Thyroid gland. Summed up:
as §2

In data set [9] the test system is Rattus norvegicus. Nature of the data set: The biodistribution of the [125I]-labeled compound in rats after intravenous injection was evaluated in heart at 1.00 hrs; value ranges from 0.26-0.37 (ID.kg/g). Format: ADME, organism-based. Summed up: as §1
Data set [10] has as its system Rattus norvegicus. Nature of the data set: The biodistribution of the [125I]-labeled compound in rats after intravenous injection was evaluated in blood at 0.25 hrs (ID.kg/g). Format: ADME, organism-based. Summed up:
as §4

For data set [11], the system named is Rattus norvegicus. Nature of the data set: The biodistribution of the [125I]-labeled compound in rats after intravenous injection was evaluated in muscle at 4.00 hrs; value ranges from 0.03-0.04 (ID.kg/g). In kind it is ADME, organism-based, Muscle tissue. Summed up: as §2
Data set [12] has as its system Canis familiaris. The data set is described as follows: The biodistribution of the [131I]-labeled compound in dog (mass= 5.7 kg), 2 hr after intravenous injection was evaluated in heart. Format: ADME, organism-based, Canis lupus familiaris. Summed up:
as §3

Data set [13] has as its system Canis familiaris. Nature of the data set: The biodistribution of the [131I]-labeled compound in dog (mass= 5.7 kg), 2 hr after intravenous injection was evaluated in heart (ID.kg/g). In kind it is ADME, organism-based, Canis lupus familiaris. The gist of the method:
as §3

The test system of data set [14] is Rattus norvegicus. Nature of the data set: The biodistribution of the [125I]-labeled compound in rats after intravenous injection was evaluated in brain at 0.25 hrs; value ranges from 0.32-0.38 (ID.kg/g). Format: ADME, organism-based. Summed up: as §4

For the molecule `CCCCN1CCN(c2ccc(I)cc2)CC1`, the Biodistribution in data set [1] is 1.16%; in [2], 5.46%; in data set [3] it was 1.42%; in data set [4] it was 1.072% and 0.148%; in data set [5], 0.032% and 0.342%; in data set [6] it was 0.88%. Moreover, the Biodistribution in [7] is 1.19%; in data set [8], 2.41%; in data set [9], 0.37%; in data set [10] it was 0.01 % ID·kg/g; in [11], 0.04%; in data set [12], 0.182%. Also, the Biodistribution in [13] was 0.85%; in [14], 0.38%.
